Assay results from different studies.
Each line is one published result; the experiments were not run side by side.
RPS6KA3: Ribosomal protein S6 kinase alpha-3 (RPS6KA3, Homo sapiens, UniProt P51812)
RPS6KA3 N-terminal kinase domain: Ribosomal protein S6 kinase alpha-3, N-terminal kinase domain (RPS6KA3, Homo sapiens, UniProt P51812)
RPS6KA3 C-terminal kinase domain: Ribosomal protein S6 kinase alpha-3, C-terminal kinase domain (RPS6KA3, Homo sapiens, UniProt P51812)

`CC(C)S(=O)(=O)c1ccc2nccc(Nc3ccc4sc(C5CCCC5)nc4c3)c2c1` has an activity vs control of 113% (RPS6KA3; enzyme activity; inhibitor; 1 µM).
For `N#Cc1ccc(NC(=O)Nc2ccccc2)cc1`, the remaining binding was 90% (RPS6KA3 N-terminal kinase domain; cell-free assay; competition with immobilised ligand; 25 µM).
With `C#Cc1cc(-c2cc(Nc3nc(N[C@@H](C)c4ccc(F)cn4)ncc3Cl)n[nH]2)ccc1C=O` the inhibition was 39.8% (RPS6KA3; enzyme activity; inhibitor; 0.2 µM).
With `COc1ccc2oc(-c3ccc4nc(N)oc4c3)c/c(=N\c3ccccc3NC(=O)CCN)c2c1` the remaining binding was 98% (RPS6KA3; binding; 1 µM).
For `CN1CCN(C(=O)c2ccc(NC(=O)Nc3ccc(N(C)c4ccnc(Nc5ccc(CS(C)(=O)=O)cc5)n4)cc3)cc2)CC1`, the remaining binding was 86% (RPS6KA3 C-terminal kinase domain; binding; competition with immobilised ligand; 1 µM).
With `CCCCC(=O)Nc1ccc(-c2ccc3ncn(CCC)c(=O)c3c2)cn1` the remaining binding was 99% (RPS6KA3 C-terminal kinase domain; binding; competition with immobilised ligand; 0.5 µM).
With `COc1ccc2[nH]c3c4[nH]c5ccc(OC)cc5c4c4c(c3c2c1)C(=O)NC4=O` the remaining binding was 21% (RPS6KA3 N-terminal kinase domain; binding; competition with immobilised ligand; 1 µM).
The inhibition of `Cc1cc(O)c(-c2ccc([C@@H](C)CN(C)C)cc2)c2c1[nH]c(=O)c1sccc12` is reported as -17.5% (RPS6KA3 C-terminal kinase domain; enzyme activity; inhibitor; 0.1 µM).
